In article PMC9116722 (Cancer chemotherapy and pharmacology, 2022):

Assay: Adverse events
Type: in vivo, human
Conditions: BRCAmut
Procedure, shortened: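 Patients with germline BRCA-mutated cancers, or BRCA-wildtype TNBC or platinum-refractory ovarian cancer, took oral drug continuously twice daily in 28-day cycles. There were nine dose levels from 50 to 500 mg BID under 3+3 escalation, run separately per cohort after the first DLT. Toxicities were graded by CTCAE v4.0, with DLTs assessed during cycle 1.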

## C[C@]1(c2nc3c(C(N)=O)cccc3[nH]2)CCCN1 [veliparib]
DL3 100/100 mg AM/PM
  Anemia, Grade 3: 0 number of patients (%)
  Anemia, Grade 4: 0 number of patients (%)
  Any Grade 3/4 toxicity: 0 number of patients (%)
  Any Grade 3 toxicity: 0 number of patients (%)
  Any Grade 4 toxicity: 0 number of patients (%)
  Appendicitis, Grade 3: 0 number of patients (%)
  Aspartate aminotransferase increased, Grade 3: 0 number of patients (%)
  Dehydration, Grade 3: 0 number of patients (%)
  Dyspnea, Grade 4: 0 number of patients (%)
  Fatigue, Grade 3: 0 number of patients (%)
  Headache, Grade 3: 0 number of patients (%)
  Hypophosphatemia, Grade 3: 0 number of patients (%)
  Lymphocyte count decreased, Grade 3: 0 number of patients (%)
  Lymphocyte count decreased, Grade 4: 0 number of patients (%)
  Nausea, Grade 3: 0 number of patients (%)
  Platelet count decreased, Grade 4: 0 number of patients (%)
  Thromboembolic event, Grade 3: 0 number of patients (%)
  Thromboembolic event, Grade 4: 0 number of patients (%)
  Urinary tract infection, Grade 3: 0 number of patients (%)
DL6 200/200 mg AM/PM
  Abdominal pain, Grade 3: 0 number of patients (%)
  Alkaline phosphatase increased, Grade 3: 0 number of patients (%)
  Anemia, Grade 3: 0 number of patients (%)
  Anemia, Grade 4: 0 number of patients (%)
  Any Grade 3/4 toxicity: 0 number of patients (%)
  Any Grade 3 toxicity: 0 number of patients (%)
  Any Grade 4 toxicity: 0 number of patients (%)
  Appendicitis, Grade 3: 0 number of patients (%)
  Aspartate aminotransferase increased, Grade 3: 0 number of patients (%)
  Dehydration, Grade 3: 0 number of patients (%)
  Dyspnea, Grade 4: 0 number of patients (%)
  Fatigue, Grade 3: 0 number of patients (%)
  Headache, Grade 3: 0 number of patients (%)
  Hypophosphatemia, Grade 3: 0 number of patients (%)
  Lymphocyte count decreased, Grade 3: 0 number of patients (%)
  Lymphocyte count decreased, Grade 4: 0 number of patients (%)
  Nausea, Grade 3: 0 number of patients (%)
  Platelet count decreased, Grade 4: 0 number of patients (%)
  Thromboembolic event, Grade 3: 0 number of patients (%)
  Thromboembolic event, Grade 4: 0 number of patients (%)
  Urinary tract infection, Grade 3: 0 number of patients (%)
DL7 300/300 mg AM/PM
  Abdominal pain, Grade 3: 0 number of patients (%)
  Alkaline phosphatase increased, Grade 3: 0 number of patients (%)
  Anemia, Grade 3: 0 number of patients (%)
  Anemia, Grade 4: 0 number of patients (%)
  Any Grade 3/4 toxicity: 2 (33) number of patients (%)
  Any Grade 3 toxicity: 2 (33) number of patients (%)
  Any Grade 4 toxicity: 0 number of patients (%)
  Appendicitis, Grade 3: 1 (17) number of patients (%)
  Aspartate aminotransferase increased, Grade 3: 0 number of patients (%)
  Dehydration, Grade 3: 0 number of patients (%)
  Dyspnea, Grade 4: 0 number of patients (%)
  Fatigue, Grade 3: 0 number of patients (%)
  Headache, Grade 3: 1 (17) number of patients (%)
  Hypophosphatemia, Grade 3: 0 number of patients (%)
  Lymphocyte count decreased, Grade 3: 1 (17) number of patients (%)
  Lymphocyte count decreased, Grade 4: 0 number of patients (%)
  Nausea, Grade 3: 0 number of patients (%)
  Platelet count decreased, Grade 4: 0 number of patients (%)
  Thromboembolic event, Grade 3: 0 number of patients (%)
  Thromboembolic event, Grade 4: 0 number of patients (%)
  Urinary tract infection, Grade 3: 0 number of patients (%)
DL8 400/400 mg AM/PM
  Abdominal pain, Grade 3: 2 (6) number of patients (%)
  Alkaline phosphatase increased, Grade 3: 0 number of patients (%)
  Anemia, Grade 3: 1 (3) number of patients (%)
  Anemia, Grade 4: 0 number of patients (%)
  Any Grade 3/4 toxicity: 11 (32) number of patients (%)
  Any Grade 3 toxicity: 11 (32) number of patients (%)
  Any Grade 4 toxicity: 1 (3) number of patients (%)
  Appendicitis, Grade 3: 0 number of patients (%)
  Aspartate aminotransferase increased, Grade 3: 0 number of patients (%)
  Dehydration, Grade 3: 1 (3) number of patients (%)
  Dyspnea, Grade 4: 0 number of patients (%)
  Fatigue, Grade 3: 1 (3) number of patients (%)
  Headache, Grade 3: 0 number of patients (%)
  Hypophosphatemia, Grade 3: 1 (3) number of patients (%)
  Lymphocyte count decreased, Grade 3: 7 (21) number of patients (%)
  Lymphocyte count decreased, Grade 4: 1 (3) number of patients (%)
  Nausea, Grade 3: 2 (6) number of patients (%)
  Platelet count decreased, Grade 4: 0 number of patients (%)
  Thromboembolic event, Grade 3: 2 (6) number of patients (%)
  Thromboembolic event, Grade 4: 0 number of patients (%)
  Urinary tract infection, Grade 3: 1 (3) number of patients (%)
DL9 500/500 mg AM/PM
  Abdominal pain, Grade 3: 0 number of patients (%)
  Alkaline phosphatase increased, Grade 3: 0 number of patients (%)
  Anemia, Grade 3: 0 number of patients (%)
  Anemia, Grade 4: 1 (14) number of patients (%)
  Any Grade 3/4 toxicity: 2 (29) number of patients (%)
